According to ChEMBL document CHEMBL1124194, “Enantioselectivity of muscarinic antagonists. Isomeric 2-cyclohexyl-2-phenyl-5-[(dimethylamino)methyl]-1,3-oxathiolane methiodides” (J Med Chem, 1988):

Tests used:
Assay type in all cases: ADME, organism-based
Cavia porcellus [1] = organism: Cavia porcellus; experiment: Tested for antimuscarinic potency on guinea pig heart force; conditions: for Kb: Cavia porcellus, Heart, read-out: pA2 (converted)
In short: (§1)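 Guinea pig heart (force and rate) antagonism of carbachol as agonist; pA2 from Schild plot with slope constrained to 1; six to eight replications. Where an antagonist lowered the carbachol maximum at 1×10^-5 M, −log Kb was instead calculated from log(Dr − 1) = log[ant.] − log Kb at a single antagonist concentration of 3×10^-6 M.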

Cavia porcellus [2] = organism: Cavia porcellus; experiment: Tested for antimuscarinic potency on guinea pig heart rate; conditions: for Kb: Cavia porcellus, Heart, read-out: pA2 (converted); in short: as §1
Cavia porcellus [3] = organism: Cavia porcellus; experiment: Tested for antimuscarinic potency on guinea pig ileum; conditions: for Kb: Cavia porcellus, Ileum, read-out: pA2 (converted)
Rattus norvegicus = organism: Rattus norvegicus; experiment: Tested for antimuscarinic potency on rat bladder; conditions: for Kb: Rattus norvegicus, read-out: pA2 (converted)

C[N+](C)(C)C[C@@H]1CS[C@](c2ccccc2)(C2CCCCC2)O1.[I-] (racemic)
Kb (Cavia porcellus [1]): 0.00776 µM
Kb (Cavia porcellus [2]): 0.00724 µM
pA2 (Cavia porcellus [3]): 8.26
pA2 (Rattus norvegicus): 8.05

C[N+](C)(C)C[C@@H]1CS[C@](c2ccccc2)(C2CCCCC2)O1.[I-] (stereo in doubt; (+)-2)
pA2 (Cavia porcellus [1]): 8.1
pA2 (Cavia porcellus [2]): 8.05
pA2 (Cavia porcellus [3]): 8.57
pA2 (Rattus norvegicus): 8.29

CN(C)C[C@@H]1CS[C@@](c2ccccc2)(C2CCCCC2)O1 (racemic)
Kb (Cavia porcellus [1]): 0.263 µM
Kb (Cavia porcellus [2]): 0.162 µM
Kb (Cavia porcellus [3]): 0.0372 µM
Kb (Rattus norvegicus): 0.123 µM

CN(C)C[C@@H]1CS[C@](c2ccccc2)(C2CCCCC2)O1 (racemic)
Kb (Cavia porcellus [1]): 0.0331 µM
Kb (Cavia porcellus [2]): 0.0372 µM
Kb (Cavia porcellus [3]): 0.012 µM
Kb (Rattus norvegicus): 0.0447 µM

CN1[C@@H]2CC[C@H]1C[C@@H](OC(=O)C(CO)c1ccccc1)C2 (stereo partly drawn) [ATROPINE]
Kb (Rattus norvegicus): 0.00129 µM

C[N+](C)(C)C[C@@H]1CS[C@@](c2ccccc2)(C2CCCCC2)O1.[I-] (stereo in doubt; (-)4)
pA2 (Cavia porcellus [1]): 8.16
pA2 (Cavia porcellus [2]): 7.99
pA2 (Cavia porcellus [3]): 7.86
pA2 (Rattus norvegicus): 7.45

C[N+](C)(C)C[C@@H]1CS[C@@](c2ccccc2)(C2CCCCC2)O1.[I-] (racemic)
pA2 (Cavia porcellus [1]): 8.13
pA2 (Cavia porcellus [2]): 7.91
pA2 (Cavia porcellus [3]): 8.38
pA2 (Rattus norvegicus): 8.22

C[N+](C)(C)C[C@@H]1CS[C@](c2ccccc2)(C2CCCCC2)O1.[I-] (stereo in doubt; (-)2)
pA2 (Cavia porcellus [1]): 8.07
pA2 (Cavia porcellus [2]): 8.06
pA2 (Cavia porcellus [3]): 7.86
pA2 (Rattus norvegicus): 7.61

C[N+](C)(C)C[C@@H]1CS[C@@](c2ccccc2)(C2CCCCC2)O1.[I-] (stereo in doubt; (+)4)
pA2 (Cavia porcellus [1]): 8.47
pA2 (Cavia porcellus [2]): 8.35
pA2 (Cavia porcellus [3]): 8.79
pA2 (Rattus norvegicus): 8.58
